Converted amounts (≈) assume the structure as drawn.
What was measured:
HepG2 = assay: Cytotoxicity against human HepG2 cells assessed as reduction in cell viability after 48 hrs by CellTiter-Glo assay; assay type: cell-based; conditions: HepG2, 48 h
Method in brief: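 HepG2 cells seeded at 10 000/well in EMEM with 5% FCS and 2 mM glutamine. After 24 h, ten 1:2 serial compound dilutions (0.5% DMSO final) added in duplicate for 48 h. Read-out by CellTiter-Glo luminescence per table footnote; the method text also describes resazurin fluorescence (ex 515/em 590 nm). Sigmoidal variable-slope fit.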

[1] = system: Mycobacterium tuberculosis; assay: Antimicrobial activity against Mycobacterium tuberculosis H37Rv infected in C57BL/6J mouse assessed as 2 log reduction in bacterial load in lungs administered qd for 8 consecutive days starting on day 1 post infection measured 24 hrs post last dose; assay type: functional
cytoplasmic LeuRS = assay: Selectivity index, ratio of EC50 for inhibition of cytoplasmic LeuRS in HepG2 cells assessed as reduction in protein synthesis to MIC for Mycobacterium tuberculosis H37Rv; assay type: toxicity, cell-based; conditions: human, read-out: Selectivity Index
Method in brief: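 Ratio of HepG2 protein-synthesis EC50 to MIC against M. tuberculosis H37Rv.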

Leucine--tRNA ligase = target: T1, Leucine--tRNA ligase (Mycobacterium tuberculosis (strain ATCC 25618 / H37Rv), UniProt P9WFV1); assay: Inhibition of Mycobacterium tuberculosis H37Rv N-terminal 6His-tagged LeuRS expressed in Escherichia coli BL21(DE3) assessed as L-[14C]leucine incorporation in to Escherichia coli tRNA after 20 mins by liquid scintillation counting analysis
T1 sequence (P9WFV1 whole entry): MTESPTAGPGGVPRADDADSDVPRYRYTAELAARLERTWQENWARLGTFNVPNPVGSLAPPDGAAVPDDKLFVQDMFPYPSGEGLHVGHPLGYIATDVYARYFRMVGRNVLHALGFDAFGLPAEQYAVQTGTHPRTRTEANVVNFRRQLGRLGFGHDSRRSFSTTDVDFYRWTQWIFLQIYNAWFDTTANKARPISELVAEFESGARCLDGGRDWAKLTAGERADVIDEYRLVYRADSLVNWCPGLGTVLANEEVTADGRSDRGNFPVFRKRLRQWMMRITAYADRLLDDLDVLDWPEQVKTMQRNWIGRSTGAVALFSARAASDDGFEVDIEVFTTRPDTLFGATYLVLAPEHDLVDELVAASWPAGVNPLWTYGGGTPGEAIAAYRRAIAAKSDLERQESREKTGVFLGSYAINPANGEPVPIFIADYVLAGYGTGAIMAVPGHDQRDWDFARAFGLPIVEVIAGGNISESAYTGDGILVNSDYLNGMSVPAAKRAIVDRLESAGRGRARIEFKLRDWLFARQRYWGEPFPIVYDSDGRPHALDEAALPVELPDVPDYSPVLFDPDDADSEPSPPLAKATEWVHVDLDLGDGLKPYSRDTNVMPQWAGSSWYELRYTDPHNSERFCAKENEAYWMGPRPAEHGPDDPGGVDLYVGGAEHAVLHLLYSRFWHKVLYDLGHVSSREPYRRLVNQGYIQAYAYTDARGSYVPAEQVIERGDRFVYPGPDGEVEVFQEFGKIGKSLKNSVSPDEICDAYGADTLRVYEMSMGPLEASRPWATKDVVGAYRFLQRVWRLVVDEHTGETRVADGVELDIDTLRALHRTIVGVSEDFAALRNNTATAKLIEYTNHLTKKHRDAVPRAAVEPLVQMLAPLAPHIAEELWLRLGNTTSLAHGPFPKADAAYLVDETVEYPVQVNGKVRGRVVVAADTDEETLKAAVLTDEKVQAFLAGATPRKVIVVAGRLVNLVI
Method in brief: (§1)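 N-terminal His6-tagged LeuRS expressed in E. coli BL21(DE3), codon-optimized. 50 mM HEPES-KOH pH 8.0, 30 mM MgCl2, 30 mM KCl, 13 μM L-[14C]leucine, 15 μM tRNA (E. coli total; brewer's yeast for human cytoplasmic enzyme), 0.02% BSA, 1 mM DTT, 30 °C. Inhibitor preincubated 20 min, started with 4 mM ATP, TCA-quenched after 7 min, filtered, scintillation counted; four-parameter logistic IC50.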

[2] = target: Leucine--tRNA ligase, cytoplasmic (Homo sapiens, UniProt Q9P2J5); assay: Inhibition of cytoplasmic LeuRS in human HepG2 cells assessed as reduction in protein synthesis preincubated for 48 hrs followed by L-[14C]leucine addition measured after 3 hrs by liquid scintillation counting analysis; assay type: cell-based
Chain of Leucine--tRNA ligase, cytoplasmic (Q9P2J5 whole entry): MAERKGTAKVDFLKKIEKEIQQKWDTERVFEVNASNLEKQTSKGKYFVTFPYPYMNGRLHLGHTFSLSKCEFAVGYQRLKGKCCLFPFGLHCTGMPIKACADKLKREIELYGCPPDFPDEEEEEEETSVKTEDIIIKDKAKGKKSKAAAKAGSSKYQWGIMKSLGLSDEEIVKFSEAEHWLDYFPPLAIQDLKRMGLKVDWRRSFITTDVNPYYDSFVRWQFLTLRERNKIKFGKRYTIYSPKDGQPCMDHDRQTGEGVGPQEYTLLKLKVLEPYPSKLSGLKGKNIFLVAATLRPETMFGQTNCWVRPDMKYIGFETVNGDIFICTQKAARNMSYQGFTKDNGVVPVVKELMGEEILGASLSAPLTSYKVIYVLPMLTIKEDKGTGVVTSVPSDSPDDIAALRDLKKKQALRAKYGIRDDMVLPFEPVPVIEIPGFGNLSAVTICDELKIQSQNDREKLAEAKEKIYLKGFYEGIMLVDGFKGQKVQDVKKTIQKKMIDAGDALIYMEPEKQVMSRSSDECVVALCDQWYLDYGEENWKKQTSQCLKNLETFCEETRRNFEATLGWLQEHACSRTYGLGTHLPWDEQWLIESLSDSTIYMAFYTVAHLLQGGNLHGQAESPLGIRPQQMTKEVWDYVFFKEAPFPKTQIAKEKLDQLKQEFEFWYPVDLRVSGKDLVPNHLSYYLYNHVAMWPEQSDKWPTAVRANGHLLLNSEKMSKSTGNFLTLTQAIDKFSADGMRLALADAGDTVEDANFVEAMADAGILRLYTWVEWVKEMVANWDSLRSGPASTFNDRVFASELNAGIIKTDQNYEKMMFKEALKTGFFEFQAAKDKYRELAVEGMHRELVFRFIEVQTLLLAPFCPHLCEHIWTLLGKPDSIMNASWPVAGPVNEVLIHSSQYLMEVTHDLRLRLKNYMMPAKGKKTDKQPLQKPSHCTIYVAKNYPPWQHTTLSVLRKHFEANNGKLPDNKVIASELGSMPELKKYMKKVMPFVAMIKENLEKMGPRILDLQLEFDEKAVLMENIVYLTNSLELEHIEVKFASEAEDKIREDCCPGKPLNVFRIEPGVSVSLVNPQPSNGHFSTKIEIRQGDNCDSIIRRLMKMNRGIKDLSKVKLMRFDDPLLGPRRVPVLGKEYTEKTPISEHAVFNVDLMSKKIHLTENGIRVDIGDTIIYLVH
Method in brief: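 HepG2 cells in DMEM/10% FCS, 3000 cells/well, exposed to compound dilutions (0.5% DMSO final) for 48 h at 37 °C. Medium then replaced with fresh medium containing 0.5 μCi L-[14C]leucine and the same compound levels for 3 h. Cells trypsinised, precipitated in ice-cold 20% TCA, filtered, washed, scintillation counted; curve-fit EC50; mean of at least duplicates.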

[3] = target: T2, Leucine--tRNA ligase, mitochondrial (Homo sapiens, UniProt Q15031); assay: Inhibition of human N-terminal 6His-tagged mitochondrial LeuRS expressed in Escherichia coli BL21(DE3) assessed as L-[14C]leucine incorporation in to Escherichia coli tRNA after 20 mins by liquid scintillation counting analysis; method in brief: as §1
T2 sequence (Q15031 whole entry): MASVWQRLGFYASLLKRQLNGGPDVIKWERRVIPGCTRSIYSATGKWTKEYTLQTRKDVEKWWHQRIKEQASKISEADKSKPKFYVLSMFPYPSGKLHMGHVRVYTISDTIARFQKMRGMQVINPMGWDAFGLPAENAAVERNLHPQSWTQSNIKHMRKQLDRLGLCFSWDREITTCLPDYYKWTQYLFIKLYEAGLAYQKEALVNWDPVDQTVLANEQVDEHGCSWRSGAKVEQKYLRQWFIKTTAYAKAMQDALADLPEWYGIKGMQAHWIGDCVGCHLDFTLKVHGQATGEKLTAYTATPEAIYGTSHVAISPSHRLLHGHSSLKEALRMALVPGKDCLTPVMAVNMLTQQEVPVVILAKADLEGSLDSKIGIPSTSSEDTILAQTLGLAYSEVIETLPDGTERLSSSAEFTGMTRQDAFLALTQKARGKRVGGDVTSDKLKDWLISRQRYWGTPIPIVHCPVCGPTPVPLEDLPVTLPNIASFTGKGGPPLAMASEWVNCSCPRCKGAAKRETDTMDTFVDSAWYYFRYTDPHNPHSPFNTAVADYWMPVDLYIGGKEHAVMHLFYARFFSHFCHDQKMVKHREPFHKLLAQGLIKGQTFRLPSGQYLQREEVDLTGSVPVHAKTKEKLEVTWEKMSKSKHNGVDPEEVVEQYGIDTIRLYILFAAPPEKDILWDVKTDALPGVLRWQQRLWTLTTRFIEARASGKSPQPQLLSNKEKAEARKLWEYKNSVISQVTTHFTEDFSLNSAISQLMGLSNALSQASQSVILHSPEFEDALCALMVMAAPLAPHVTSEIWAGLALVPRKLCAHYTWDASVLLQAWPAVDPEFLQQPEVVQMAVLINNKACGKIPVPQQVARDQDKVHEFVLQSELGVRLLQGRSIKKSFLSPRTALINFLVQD

[4] = system: Mycobacterium tuberculosis; assay: Antimicrobial activity against Mycobacterium tuberculosis H37Rv; assay type: functional

CCOc1ccc(Br)c2c1B(O)O[C@@H]2CN
EC50 (HepG2): 47.1 µM
ED99 [1]: < 1 mg/kg
selectivity ratio (cytoplasmic LeuRS): 305
IC50 (Leucine--tRNA ligase): 0.075 µM
EC50 [2]: 30.5 µM
IC50 [3]: > 300 µM
MIC [4]: 0.1 µM (≈ 0.0286 µg/mL)

Cl.NC[C@H]1OB(O)c2c(OCCO)ccc(Cl)c21
EC50 (HepG2): 381 µM
ED99 [1]: 0.4 mg/kg
selectivity ratio (cytoplasmic LeuRS): 1710
IC50 (Leucine--tRNA ligase): 0.2 µM
EC50 [2]: 137 µM
IC50 [3]: > 300 µM
MIC [4]: 0.08 µM
